Measurements reported in ChEMBL document CHEMBL3227986, “Design of species- or isozyme-specific enzyme inhibitors. 1. Effect of thymidine substituents on affinity for the thymidine site of hamster cytoplasmic thymidine kinase” (J Med Chem, 1979).
Active and inactive are the calls of the source. The rule behind the calls is not given here.

Columns and labels:
[1] = target: T1, Thymidine kinase, cytosolic (Cricetulus griseus) (UniProt P09768); test: Inhibition of thymidine kinase in BHK21 (C13) cells using [14C]thymidine at 50 uM after 10 mins by liquid scintillation spectrometer analysis relative to control in presence of Mg2+; assay type: cell-based; details: Mesocricetus auratus
T1 sequence (whole entry): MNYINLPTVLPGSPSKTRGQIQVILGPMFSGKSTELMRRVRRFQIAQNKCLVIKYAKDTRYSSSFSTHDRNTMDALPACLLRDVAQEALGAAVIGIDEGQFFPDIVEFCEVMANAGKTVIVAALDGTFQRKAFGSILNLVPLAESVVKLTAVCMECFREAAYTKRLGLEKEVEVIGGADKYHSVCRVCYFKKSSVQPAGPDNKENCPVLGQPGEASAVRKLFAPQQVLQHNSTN

[2] = target: T2, Thymidine kinase, cytosolic (Mus musculus, UniProt P04184); test: Competitive inhibition of thymidine kinase in mouse Ehrlich's ascites cells
T2 sequence (P04184 whole entry): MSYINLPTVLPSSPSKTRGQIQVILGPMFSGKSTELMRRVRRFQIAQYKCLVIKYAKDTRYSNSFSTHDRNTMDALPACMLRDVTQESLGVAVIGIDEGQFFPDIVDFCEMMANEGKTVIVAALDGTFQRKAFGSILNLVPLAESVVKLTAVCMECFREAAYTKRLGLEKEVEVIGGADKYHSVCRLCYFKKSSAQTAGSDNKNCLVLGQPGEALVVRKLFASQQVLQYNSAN

[3] = target: T3, Thymidine kinase 2, mitochondrial (Homo sapiens) (UniProt O00142); test: Inhibition of human mitochondrial thymidine kinase using [14C]thymidine at 0.19 mM after 10 mins by liquid scintillation spectrometer analysis relative to control in presence of Mg2+
T3 sequence (whole entry): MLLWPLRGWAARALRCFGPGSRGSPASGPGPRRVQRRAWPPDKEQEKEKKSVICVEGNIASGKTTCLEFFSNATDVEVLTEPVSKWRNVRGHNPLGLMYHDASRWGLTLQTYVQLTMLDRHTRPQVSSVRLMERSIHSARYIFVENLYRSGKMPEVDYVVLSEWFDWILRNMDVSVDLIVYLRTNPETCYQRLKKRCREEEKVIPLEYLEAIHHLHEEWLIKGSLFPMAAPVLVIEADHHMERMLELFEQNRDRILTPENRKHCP

[4] = target: T1, Thymidine kinase, cytosolic (Cricetulus griseus); test: Inhibition of thymidine kinase in BHK21 (C13) cells using thymidine as substrate assessed as formation of TMP at 1.4 mM; assay type: cell-based; details: Mesocricetus auratus
How it was run: (§1)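 BHK21(C13) 100000g supernatant in Tris-HCl 0.05 M pH 8.0, ATP 5 mM, MgCl2 2.5 mM, [14C]thymidine 3.6 μM, 10 min at 37 °C. Reaction stopped by boiling; [14C]TMP bound to DEAE-cellulose disks and counted by liquid scintillation, corrected for unincubated blanks.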

[5] = target: T1, Thymidine kinase, cytosolic (Cricetulus griseus); test: Inhibition of thymidine kinase in BHK21 (C13) cells using thymidine as substrate assessed as formation of TMP at 0.28 mM; assay type: cell-based; details: Mesocricetus auratus; how it was run: as §1
[6] = target: T1, Thymidine kinase, cytosolic (Cricetulus griseus); test: Inhibition of thymidine kinase in BHK21 (C13) cells using thymidine as substrate assessed as formation of TMP at 0.1 mM; assay type: cell-based; details: Mesocricetus auratus; how it was run: as §1
[7] = target: T1, Thymidine kinase, cytosolic (Cricetulus griseus); test: Inhibition of thymidine kinase in BHK21 (C13) cells using thymidine as substrate assessed as formation of TMP at 0.2 mM; assay type: cell-based; details: Mesocricetus auratus; how it was run: as §1
[8] = target: T1, Thymidine kinase, cytosolic (Cricetulus griseus); test: Effect on thymidine kinase in BHK21 (C13) cells using [14C]thymidine at 5 mM after 10 mins by liquid scintillation spectrometer analysis relative to control in presence of Mg2+; assay type: cell-based; details: Mesocricetus auratus
How it was run: (§2)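 BHK21(C13) high-speed supernatant, 10 min at 37 °C, [14C]TMP on DEAE-cellulose disks, scintillation counting. Phosphate donors (nucleoside triphosphates 5 mM, giving 2.5 mM Mg2+ triphosphates) tested with 14.4 μM [14C]thymidine. Inhibitor assays used 0.19 mM [14C]thymidine: 5-iodo nucleosides at 0.19 mM with saturating Mg2+-ATP, or dCTP 5 mM with ATP 5 mM and MgCl2 7.5 mM.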

[9] = target: T4, Thymidine kinase, cytosolic (Homo sapiens) (UniProt P04183); test: Effect on human cytoplasmic thymidine kinase using [14C]thymidine at 2 mM after 10 mins by liquid scintillation spectrometer analysis relative to control in presence of Mg2+
T4 sequence (whole entry): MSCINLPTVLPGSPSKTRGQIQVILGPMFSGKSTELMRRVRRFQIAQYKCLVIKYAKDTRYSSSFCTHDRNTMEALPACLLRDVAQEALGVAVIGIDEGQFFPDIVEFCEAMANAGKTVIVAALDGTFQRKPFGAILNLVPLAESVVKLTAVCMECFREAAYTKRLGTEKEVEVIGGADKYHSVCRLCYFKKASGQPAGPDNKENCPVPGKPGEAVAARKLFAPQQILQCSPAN

[10] = target: T3, Thymidine kinase 2, mitochondrial (Homo sapiens); test: Effect on human mitochondrial thymidine kinase using [14C]thymidine at 2 mM after 10 mins by liquid scintillation spectrometer analysis relative to control in presence of Mg2+
[11] = target: T1, Thymidine kinase, cytosolic (Cricetulus griseus); test: Inhibition of thymidine kinase in BHK21 (C13) cells using thymidine as substrate assessed as formation of TMP at […]; assay type: cell-based; details: Mesocricetus auratus
[12] = target: T1, Thymidine kinase, cytosolic (Cricetulus griseus); test: Inhibition of thymidine kinase in BHK21 (C13) cells using thymidine as substrate assessed as formation of TMP at 0.74 mM; assay type: cell-based; details: Mesocricetus auratus; how it was run: as §1
[13] = target: T1, Thymidine kinase, cytosolic (Cricetulus griseus); test: Inhibition of thymidine kinase in BHK21 (C13) cells using [14C]thymidine at 200 uM after 10 mins by liquid scintillation spectrometer analysis relative to control in presence of Mg2+; assay type: cell-based; details: Mesocricetus auratus
[14] = target: T1, Thymidine kinase, cytosolic (Cricetulus griseus); test: Inhibition of thymidine kinase in BHK21 (C13) cells using [14C]thymidine after 10 mins by liquid scintillation spectrometer analysis relative to control in presence of Mg2+; assay type: cell-based; details: Mesocricetus auratus; how it was run: as §2
[15] = target: T3, Thymidine kinase 2, mitochondrial (Homo sapiens); test: Inhibition of human mitochondrial thymidine kinase using [14C]thymidine after 10 mins by liquid scintillation spectrometer analysis relative to control in presence of Mg2+
[16] = target: T4, Thymidine kinase, cytosolic (Homo sapiens); test: Inhibition of human cytoplasmic thymidine kinase using [14C]thymidine after 10 mins by liquid scintillation spectrometer analysis relative to control in presence of Mg2+
[17] = target: T1, Thymidine kinase, cytosolic (Cricetulus griseus); test: Inhibition of thymidine kinase in BHK21 (C13) cells using thymidine as substrate assessed as formation of TMP at 15.5 mM; assay type: cell-based; details: Mesocricetus auratus; how it was run: as §1
[18] = target: T1, Thymidine kinase, cytosolic (Cricetulus griseus); test: Inhibition of thymidine kinase in BHK21 (C13) cells using thymidine as substrate assessed as formation of TMP at 7.8 mM; assay type: cell-based; details: Mesocricetus auratus; how it was run: as §1
[19] = target: T1, Thymidine kinase, cytosolic (Cricetulus griseus); test: Activity at thymidine kinase in BHK21 (C13) cells at 60 uM after 30 mins relative to thymidine; assay type: cell-based; details: Mesocricetus auratus
How it was run: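 Radiolabeled thymidine or 2'-deoxyuridine derivatives tested as substrates: 40 μL BHK21(C13) 100000g supernatant, Tris-HCl 0.05 M pH 8.0, ATP 5 mM, MgCl2 2.5 mM, no thymidine, 30 min at 37 °C. Products separated by paper electrophoresis in 0.05 M triethylammonium bicarbonate pH 7.6; radioactivity counted in the TMP region.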

## Cc1cn([C@H]2C[C@H](O)[C@@H](COP(=O)(O)OP(=O)(O)OP(=O)(O)O)O2)c(=O)[nH]c1=O
[1]
  inhibition: Active

## CCOC1N([C@H]2C[C@H](O)[C@@H](CO)O2)C(=O)NC(=O)C1(C)Br (single isomer, unassigned; more polar)
[2]
  Ki: 24 µM

## O=c1[nH]c(=O)n([C@H]2C[C@H](O)[C@@H](CO)O2)cc1I
[3]
  inhibition: 31%

## CCS[C@H]1C[C@H](n2cc(C)c(=O)[nH]c2=O)O[C@@H]1CO
[4]
  inhibition: 60%
[5]
  inhibition: 31%

## CCCn1c(=O)c(C)cn([C@H]2C[C@H](O)[C@@H](CO)O2)c1=O
[6]
  inhibition: 16%
[7]
  inhibition: 34%

## O=c1ccn([C@H]2C[C@H](O)[C@@H](CO)O2)c(=O)[nH]1
[6]
  inhibition: 38%
[7]
  inhibition: 59%

## Nc1ncnc2c1ncn2[C@@H]1O[C@H](COP(=O)(O)OP(=O)(O)OP(=O)(O)O)[C@@H](O)[C@H]1O
[8]
  Activity: 100%
[9]
  Activity: 100%
[10]
  Activity: 100%

## Nc1ccn([C@H]2C[C@H](O)[C@@H](CO)O2)c(=O)n1
[11]
  inhibition: 10%
[12]
  inhibition: 24%

## Nc1nc(=O)n([C@H]2C[C@H](O)[C@@H](CO)O2)cc1I
[3]
  inhibition: 64%

## CC(=O)Nc1cn([C@H]2C[C@H](O)[C@@H](COP(=O)(O)OP(=O)(O)OP(=O)(O)O)O2)c(=O)[nH]c1=O
[13]
  inhibition: Active

## Nc1ccn([C@H]2C[C@H](O)[C@@H](COP(=O)(O)OP(=O)(O)OP(=O)(O)O)O2)c(=O)n1
[14]
  inhibition: 27%
[15]
  inhibition: 82%
[16]
  inhibition: 15%

## CCCn1c(=O)ccn([C@H]2C[C@H](O)[C@@H](CO)O2)c1=O
[17]
  inhibition: 36%
[18]
  inhibition: 18%

## Nc1ccn([C@@H]2O[C@H](COP(=O)(O)OP(=O)(O)OP(=O)(O)O)[C@@H](O)[C@H]2O)c(=O)n1
[8]
  Activity: 15%
[9]
  Activity: 21%
[10]
  Activity: 79%

## Nc1ncnc2c1ncn2[C@H]1C[C@H](O)[C@@H](COP(=O)(O)OP(=O)(O)OP(=O)(O)O)O1
[8]
  Activity: 107%
[9]
  Activity: 108%
[10]
  Activity: 56%

## CC(=O)NCCCC(=O)Nc1cn([C@H]2C[C@H](O)[C@@H](CO)O2)c(=O)[nH]c1=O
[19]
  Activity: < 0.25%
